Data on 1 compound can be found in ChEMBL document CHEMBL3525987, “Assessment of exposure of metabolites in preclinical species and humans at steady state from the single-dose radiolabeled absorption, distribution, metabolism, and excretion studies: a case study” (Drug Metab Dispos, 2012).

Molecules are shown by their SMILES.

Details in all cases: in vivo
A short description of data set [1]: Drug recovery in feces of male Sprague-Dawley rat at 10 mg/kg, po administered as single dose via gavage measured after 168 hrs by liquid scintillation counting. The format is ADME, organism-based. Details: dose 10 mg/kg, dosed compound name [14C]lixivaptan, route oral. In short, it runs like this:
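Intact SD rats (3/gender) dosed by gavage with [14C]drug 10 mg/kg (10 ml/kg, pluronic F68/water), housed in metabolism cages; urine and feces at 0-8, 8-24 h, then every 24 h to 7 days. Urine counted by LSC; feces homogenized 20% w/w in water, combusted, trapped CO2 counted; cage wash/debris included; % of dose.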

The test system of data set [2] is Homo sapiens. Description: Cmax as total radioactivity in human plasma at 100 mg, po administered as single dose by LC-MS/MS analysis. In kind it is ADME, organism-based. Details: dose 100 mg, route oral, dosed compound name [14C]lixivaptan. In short, it runs like this:
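Fasted healthy males took one oral 100 mg (200 µCi) [14C]lixivaptan dose. Plasma was drawn from predose to 144 h. Total radioactivity was measured by LSC and converted to ng-equiv/ml via the dose specific activity; lixivaptan by validated LC-MS/MS. Noncompartmental analysis: Cmax observed; kel by log-linear regression; AUC0-t by linear trapezoid; extrapolation as Cest/kel.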

A short description of data set [3]: Drug recovery in bile of bile duct-cannulated female Sprague-Dawley rat at 10 mg/kg, po administered as single dose via gavage measured 0 to 48 hrs by liquid scintillation counting. The format is ADME, organism-based. Details: dose 10 mg/kg, dosed compound name [14C]lixivaptan, route oral. In a few lines: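 Bile-duct cannulated SD rats (n=5) got single gavage of [14C]drug 10 mg/kg as pluronic F68/water suspension. Bile collected on wet ice at 0-4, 4-8, 8-24, 24-48 h; drinking water supplemented with bile salts and electrolytes. Duplicate aliquots counted by liquid scintillation; expressed as % of dose.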

The subject of data set [4] is Rattus norvegicus. Put plainly: Drug level in female Sprague-Dawley rat plasma at 10 mg/kg, po administered as single dose via gavage measured after 1 hr by liquid scintillation counting. More on the design: dose 10 mg/kg, dosed compound name [14C]lixivaptan, route oral. The format is ADME, organism-based. In short, it runs like this: (§1)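 Sprague-Dawley rats (9/gender) were fasted 18 h and gavaged once with [14C]lixivaptan at 10 mg/kg (10 ml/kg), about 29.8 µCi/mg, suspended in deionized water with pluronic F68. Plasma came by cardiac puncture under isoflurane at 1, 8 and 24 h (3/gender/time) and was extracted twice with 2 volumes of acetonitrile. C18 radio-HPLC with a flow scintillation detector gave percent of plasma radioactivity per peak.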

Data set [5] concerns Rattus norvegicus. Description: AUC (0 to 24 hrs) in female Sprague-Dawley rat at 10 mg/kg, po administered as single dose via gavage. In kind it is ADME, organism-based, Plasma. Details: time < 24 hr, dose 10 mg/kg, dosed compound name [14C]lixivaptan, route oral. In a few lines:
as §1

Data set [6] has as its system Homo sapiens. Description: Drug level in human plasma at 100 mg, po administered as single dose measured after 8 hrs by liquid scintillation counting. In kind it is ADME, organism-based. More on the design: dosed compound name [14C]lixivaptan. In a few lines: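 Healthy male volunteers fasted ≥10 h, given single oral 100 mg (200 µCi) [14C]drug as two 50-mg capsules with 250 ml water. Plasma (from ~50 ml blood) at 0.5, 2, 4, 8, 12, 24, 36 h, profiled per subject. Acetonitrile extraction, C18 radio-HPLC with 0.2% formic acid acetonitrile/water gradient, on-line radioactivity detection as % plasma radioactivity; ng-equiv/ml from % × total radioactivity.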

On to `Cc1ccc(F)cc1[14C](=O)Nc1ccc(C(=O)N2Cc3cccn3Cc3ccccc32)c(Cl)c1`, for which the values for the Radiolabel recovery in data set [1] and in data set [3] were 91% and 70.5%, respectively. Moreover, the Cmax in the data set on Homo sapiens [2] was found to be 1770 ngequiv/ml. Moreover, the Compound recovery worked out at 29.9% in the data set on Rattus norvegicus [4] and 6.7% in the data set with Homo sapiens [6]. This compound also yielded an AUC with Rattus norvegicus [5] of 5580 ng.Eq.hr/ml.
